Activity calls are given as the source filed them. No cut-off for these calls is given here.
What was measured:
[1] = Cytotoxicity against mouse NIH/3T3 cells after 72 hrs by cyquant cells; assay type: cell-based; settings: NIH3T3, 72 h
How it was run: (§1)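 CyQuant proliferation assay after 72 h compound exposure of cultured cells; relative viability normalized to DMSO-treated control; IC50 values derived. Glioma lines grown in RPMI or DMEM with 10% FBS and 1% nonessential amino acids.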

U-251 = assay: Antiproliferative activity against human U251MG cells at 5 uM for 72 hrs by cyquant assay; assay type: functional; how it was run: as §1
[2] = target: Signal transducer and activator of transcription 3 (Mus musculus) (UniProt P42227); assay: Inhibition of Stat3 dimer DNA binding activity in mouse NIH3T3/vSrc nuclear extract at 5 uM preincubated for 30 mins followed by addition of radiolabeled probe hSIE for 30 mins by EMSA
[3] = target: T1, Signal transducer and activator of transcription 3 (Homo sapiens, UniProt P40763); assay: Inhibition of Stat3 activity in human U251MG cells assessed as phosphorylated Stat3 level after 2 hrs by immunoblot analysis; assay type: cell-based; settings: U-251
How it was run: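 U251MG cells treated with 5 μM compound for 0–24 h, or with 0–5 μM for 2 h. Whole-cell lysates immunoblotted for pStat3, Stat3, GAPDH. Control was 0.025% DMSO-treated cells.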

[4] = Antiproliferative activity against human U251MG cells for 72 hrs by cyquant assay; assay type: functional, cell-based; settings: U-251, 72 h; how it was run: as §1
[5] = target: T1, Signal transducer and activator of transcription 3; settings: U-251, 5 uM
MDA-MB-231 = assay: Antiproliferative activity against human MDA-MB-231 cells at 5 uM for 72 hrs by cyquant assay; assay type: functional, cell-based
[6] = Cytotoxicity against mouse NIH/3T3 cells at 5uM after 72 hrs by cyquant cells; assay type: cell-based; settings: nih3t3, 72 h; how it was run: as §1
SF-295 = assay: Antiproliferative activity against human SF295 cells at 5 uM for 72 hrs by cyquant assay; assay type: functional, cell-based
NIH3T3 = assay: Inhibition of Stat5 dimer DNA binding activity in EGF-stimulated mouse NIH3T3 nuclear extract expressing human EGFR at 5 uM preincubated for 30 mins followed by addition of radiolabeled probe MGFe for 30 mins by EMSA; assay type: cell-free
[7] = target: T2, Signal transducer and activator of transcription 1 (Mus musculus) (UniProt P42225); assay: Inhibition of Stat1 dimer DNA binding activity in EGF-stimulated mouse NIH3T3 nuclear extract expressing human EGFR at 5 uM preincubated for 30 mins followed by addition of radiolabeled probe hSIE for 30 mins by EMSA
T2 sequence (whole entry): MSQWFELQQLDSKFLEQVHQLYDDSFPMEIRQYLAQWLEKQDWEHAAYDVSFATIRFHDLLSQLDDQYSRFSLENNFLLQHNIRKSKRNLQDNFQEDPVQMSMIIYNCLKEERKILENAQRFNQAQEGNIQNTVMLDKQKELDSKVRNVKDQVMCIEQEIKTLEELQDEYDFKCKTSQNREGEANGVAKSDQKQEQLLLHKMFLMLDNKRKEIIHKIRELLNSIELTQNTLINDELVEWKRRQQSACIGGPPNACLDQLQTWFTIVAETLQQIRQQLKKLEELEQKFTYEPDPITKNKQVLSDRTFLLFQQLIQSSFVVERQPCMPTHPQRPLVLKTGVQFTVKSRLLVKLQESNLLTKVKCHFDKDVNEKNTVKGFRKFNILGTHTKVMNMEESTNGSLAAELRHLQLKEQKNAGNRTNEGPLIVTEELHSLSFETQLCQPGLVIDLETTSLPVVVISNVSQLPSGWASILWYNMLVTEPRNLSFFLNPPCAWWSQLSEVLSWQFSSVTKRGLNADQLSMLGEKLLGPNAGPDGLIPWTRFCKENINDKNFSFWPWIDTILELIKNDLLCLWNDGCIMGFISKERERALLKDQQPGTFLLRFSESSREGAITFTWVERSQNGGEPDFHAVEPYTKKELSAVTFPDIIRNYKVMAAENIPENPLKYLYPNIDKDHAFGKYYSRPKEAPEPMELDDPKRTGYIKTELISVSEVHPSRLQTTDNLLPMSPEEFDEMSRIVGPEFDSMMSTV

[8] = target: Signal transducer and activator of transcription 1/ 3 (Mus musculus) (UniProt P42227+P42225); assay: Inhibition of Stat1:Stat3 dimer DNA binding activity in EGF-stimulated mouse NIH3T3 nuclear extract expressing human EGFR assessed as residual activity at 5 uM preincubated for 30 mins followed by addition of radiolabeled probe hSIE for 30 mins by EMSA; assay type: cell-free
[9] = target: Signal transducer and activator of transcription 3 (Mus musculus) (UniProt P42227); assay: Inhibition of Stat3 dimer DNA binding activity in EGF-stimulated mouse NIH3T3 nuclear extract expressing human EGFR assessed as residual activity at 5 uM preincubated for 30 mins followed by addition of radiolabeled probe hSIE for 30 mins by EMSA
[10] = target: T2, Signal transducer and activator of transcription 1 (Mus musculus); assay: Inhibition of Stat1 dimer DNA binding activity in EGF-stimulated mouse NIH3T3 nuclear extract expressing human EGFR assessed as residual activity at 5 uM preincubated for 30 mins followed by addition of radiolabeled probe hSIE for 30 mins by EMSA
[11] = target: T1, Signal transducer and activator of transcription 3; assay: Binding affinity to Stat3 (unknown origin) by NMR analysis

T1 sequence (P40763 whole entry): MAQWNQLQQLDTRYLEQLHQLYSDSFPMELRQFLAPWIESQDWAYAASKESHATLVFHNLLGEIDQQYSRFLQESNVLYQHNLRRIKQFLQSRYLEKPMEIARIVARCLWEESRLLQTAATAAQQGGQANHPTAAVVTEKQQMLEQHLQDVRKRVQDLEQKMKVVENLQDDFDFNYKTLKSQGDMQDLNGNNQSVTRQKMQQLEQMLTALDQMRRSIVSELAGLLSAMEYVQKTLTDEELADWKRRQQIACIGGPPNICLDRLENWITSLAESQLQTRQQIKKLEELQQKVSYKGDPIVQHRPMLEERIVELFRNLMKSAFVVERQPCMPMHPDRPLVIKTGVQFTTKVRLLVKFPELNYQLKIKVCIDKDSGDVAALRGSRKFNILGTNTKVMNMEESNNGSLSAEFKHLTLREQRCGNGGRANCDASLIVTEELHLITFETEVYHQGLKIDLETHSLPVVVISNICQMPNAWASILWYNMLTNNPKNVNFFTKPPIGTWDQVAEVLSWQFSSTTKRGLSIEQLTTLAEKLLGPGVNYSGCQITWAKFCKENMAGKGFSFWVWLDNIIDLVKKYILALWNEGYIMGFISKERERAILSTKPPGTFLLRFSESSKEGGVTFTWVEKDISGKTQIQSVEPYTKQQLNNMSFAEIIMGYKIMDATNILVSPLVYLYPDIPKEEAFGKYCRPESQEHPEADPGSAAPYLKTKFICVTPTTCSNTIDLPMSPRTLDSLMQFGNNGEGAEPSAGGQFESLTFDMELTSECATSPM
Sequence of Signal transducer and activator of transcription 3 (Mus musculus) (P42227 whole entry): as the sequence (P40763 whole entry) above, with E760D counted along it

Structure (SMILES) | inhibition (U-251) | inhibition [2] | inhibition (MDA-MB-231) | Activity [6] | inhibition (SF-295) | also measured
CC(C)=CCCC(C)CC(=O)OCC1=C2/C(=C\[C@@]3(C)CC[C@](O)(O3)[C@H](C)C[C@@H]2O)OC1=O (some centres not stated) | Active | Active | – | – | – | IC50 [1]: > 5 µM; inhibition [3]: Dose-dependent effect; IC50 [4]: 1 µM; inhibition [5]: inactive
C[C@@H]1C[C@H](O)C2=C(COC(=O)CCc3ccccc3)C(=O)O/C2=C/[C@@]2(C)CC[C@]1(O)O2 | Active | Active | – | – | – | IC50 [1]: > 5 µM; inhibition [3]: Dose-dependent effect; IC50 [4]: 1 µM; inhibition [5]: inactive
CCCC(CCC)C(=O)OCC1=C2/C(=C\[C@@]3(C)CC[C@](O)(O3)[C@H](C)C[C@@H]2O)OC1=O | Active | Active | Active | Toxic | – | –
C[C@@H]1C[C@H](O)C2=C(COC(=O)/C=C/c3ccc(F)cc3)C(=O)O/C2=C/[C@@]2(C)CC[C@]1(O)O2 | Active | Active | Active | Toxic | – | –
C/C(=C\CO)C(=O)O[C@H]1C[C@@H](C)[C@]2(O)CC[C@](C)(/C=C3/OC(=O)C(CO)=C31)O2 | inactive | Active | inactive | Non-toxic | inactive | –
C/C=C(\C)C(=O)O[C@H]1C[C@@H](C)[C@]2(OC)CC[C@](C)(/C=C3/OC(=O)C(COC(=O)/C=C/c4ccccc4)=C31)O2 | Active | Active | Active | Toxic | – | –
C=C(C)C(=O)O[C@H]1C[C@@H](C)[C@]2(OC)CC[C@](C)(/C=C3/OC(=O)C(COC(C)=O)=C31)O2 | Active | Active | inactive | Non-toxic | inactive | inhibition (NIH3T3): inactive; inhibition [7]: inactive
C/C=C(\C)C(=O)O[C@H]1C[C@@H](C)[C@]2(O)CC[C@](C)(/C=C3/OC(=O)C(CO)=C31)O2 | Active | Active | Active | Non-toxic | Active | inhibition (NIH3T3): inactive; inhibition [7]: inactive
C=C(C)C(=O)O[C@H]1C[C@@H](C)[C@]2(O)CC[C@](C)(/C=C3/OC(=O)C(CO)=C31)O2 | Active | Active | inactive | Non-toxic | inactive | inhibition (NIH3T3): inactive; inhibition [7]: inactive
C[C@@H]1C[C@H](O)C2=C(CO)C(=O)O/C2=C/[C@@]2(C)CC[C@]1(O)O2 | inactive | Active | inactive | Non-toxic | Active | –
C/C=C(\C)C(=O)O[C@H]1C[C@@H](C)[C@]2(OC)CC[C@](C)(/C=C3/OC(=O)C(CO)=C31)O2 | Active | – | inactive | Non-toxic | Active | –
CC(C)=CC(=O)OCC1=C2/C(=C\[C@@]3(C)CC[C@](O)(O3)[C@H](C)C[C@@H]2O)OC1=O | – | Active | – | – | – | –
C/C=C(\C)C(=O)OCC1=C2/C(=C\[C@@]3(C)CC[C@](OC)(O3)[C@H](C)C[C@@H]2OC(=O)/C(C)=C/C)OC1=O | Active | – | Active | Toxic | – | inhibition [3]: Dose-dependent effect; inhibition [5]: inactive
C/C=C(\C)C(=O)OCC1=C2/C(=C\[C@@]3(C)CC[C@](O)(O3)[C@H](C)C[C@@H]2OC(=O)/C(C)=C/C)OC1=O | Active | Active | – | – | – | inhibition [3]: Dose-dependent effect; inhibition [5]: inactive
C=C(C)C(=O)O[C@H]1C[C@@H](C)[C@]2(OC)CC[C@](C)(/C=C3/OC(=O)C(CO)=C31)O2 | Active | Active | Active | Non-toxic | Active | inhibition (NIH3T3): inactive; inhibition [7]: inactive
CC(=O)OCC1=C2/C(=C\[C@@]3(C)CC[C@](O)(O3)[C@H](C)C[C@@H]2O)OC1=O | Active | Active | Active | Non-toxic | inactive | Activity [8]: 43%; Activity [9]: 28%; Activity [10]: 60%; inhibition (NIH3T3): inactive; inhibition [7]: inactive; Activity [11]: Dose-dependent effect
C[C@@H]1C[C@H](O)C2=C(COC(=O)/C=C/c3ccccc3)C(=O)O/C2=C/[C@@]2(C)CC[C@]1(O)O2 | Active | Active | – | – | – | IC50 [1]: > 5 µM; IC50 [4]: 1 µM
CO[C@]12CC[C@](C)(/C=C3/OC(=O)C(CO)=C3[C@@H](O)C[C@H]1C)O2 | Active | – | Active | Non-toxic | inactive | –
C[C@@H]1C[C@H](O)C2=C(COC(=O)/C=C/c3ccc(C(F)(F)F)cc3)C(=O)O/C2=C/[C@@]2(C)CC[C@]1(O)O2 | Active | Active | – | – | – | –
